# Compound activity: PubChem BioAssay, several laboratories
# A selection: hits, their analogues and other compounds. The true share with any hit is near 6%.
# PostGolgi yeast = growth inhibition of a yeast mutant, post-Golgi transport screen; actives 0.9% (n = 98,000); post-Golgi transport phenotypic cell assay; AID 739; inhibition, % at 10 µM;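 note: yeast cells grown in 1536-well plates; yeast grown about 18 h at 30C before absorbance read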
# PostGolgi ctrl = inhibits growth of the yeast control strain | efflux-deficient yeast background strain, growth absorbance A615, 16 h | inhibition, % at 10 µM | actives 5% (n = 98,000) | AID 738
# EphB4 ephrin blk = blocks human EphB4 binding to ephrin-B2. P54760. AID 720. actives 0.15% (n = 97,000). EphB4 LBD / TNYL-RAW-Alexa532 peptide, fluorescence polarization. inhibition, % at 7 µM;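 active = inhibition above the screen-wide mean inhibition plus 3 SD, cut at about 15% in these data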;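 note: 0% = DMSO wells and 100% = excess unlabeled TNYL-RAW peptide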
# Ecoli WT expand = growth inhibitors of E. coli BW25113 wild type | actives 0.15% (n = 98,000) | OD600 absorbance | AID 710 | growth inhibition, % at 100 µM;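 active = growth inhibition above about 50% at one test dose, limit read from the data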;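 note: growth measured after 20 h incubation at 37 °C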
# tolC growth inh = blocks growth of E. coli BW25113 tolC mutant; OD615; growth inhibition, % at 10 µM (by protocol); actives 2.2% (n = 65,000); AID 573;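 active = growth inhibition at or above a cutoff equal to the mean over every tested compound plus 3 SD, cut at about 60% in these data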;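 note: growth measured after 20 h incubation at 37 °C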
#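 Test system – E. coli BW25113 ΔtolC::kan, tolC deletion mutant strain · Detection – OD at 615 nm · Buffer or medium – LB with kanamycin 50 µg/mL · Times – 20 h compound exposure of bacteria at 37 °C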
# * = called active by the depositor; . = no result given. Cut-off read from the data, not from the text of the source, unless noted: active = inhibition above about 30%; inactive = the rest.
SMILES,PostGolgi yeast,PostGolgi ctrl,EphB4 ephrin blk,Ecoli WT expand,tolC growth inh
CN(C)c1nc(SCCOC(=O)Nc2ccccc2)nc(N(C)C)n1,-6,13,8,-29,86*
CCCc1[nH]nc2c1C(c1ccc(OC)c(CSC3=NCCS3)c1)C(C#N)=C(N)O2 (centres undefined),-3,6,0,5,87*
Cc1ccccc1S(=O)(=O)c1c(C)cc(-c2ccccc2)[nH]c1=O,-3,-7,4,-10,.
COc1cc(NS(=O)(=O)c2ccc(OC)c(C)c2C)c(OC)cc1Cl,-5,36*,-3,-11,65*
COc1cccc(CN2C(=O)C3(C(C#N)=C(N)OC4=C3C(=O)CCC4)c3ccccc32)c1 (centres undefined),34*,18,8,4,18
C/C(N)=C(/C#N)C(=O)CSc1nnc(NC(C)C)s1,-4,8,5,4,-10
CCOC(=O)C1CCN(Cc2cn[nH]c2-c2ccccc2)CC1,2,10,-4,0,4
CC(C)COC(=O)c1cc(-c2ccc(/C=N/n3cnnc3)o2)ccc1Cl,5,36*,1,13,19
Cc1ccc(/C=N/NC(=O)CC2N=C(Cc3ccccc3)NNC2=O)cc1 (centres undefined),.,.,5,.,.
O=C(CSc1ccc(Cl)cc1)N1CCN(c2ncc(C(F)(F)F)cc2Cl)CC1,0,18,2,4,.
CCOc1ccc(-c2nc(C#N)c(N3CCCCCC3)o2)cc1,-3,18,-4,-14,68*
CC(C)N1C(=O)C2C(C(=O)NCc3ccccc3)C3C=CC2(O3)C1C(=O)NC(C)(C)C (centres undefined),6,42*,0,0,-10
O=c1[nH]c(CN(CCO)CCO)nc2c1C1(CCCCC1)Cc1ccccc1-2,-1,2,-6,-5,1
Cn1nc(C(F)(F)F)c(C(=O)Nc2cccc(Cl)c2)c1Cl,13,5,-1,-3,.
CCOC(=O)c1ccc(CNC(=O)c2cc(C(C)(C)C)oc2C)o1,5,13,-2,5,51
Cc1cc2oc3c(c(=O)c2cc1C)C(c1cccc(Br)c1)N(Cc1ccco1)C3=O (centres undefined),-5,-3,2,-9,21
Cc1cc(NCc2ccccc2)nc(-c2ccccc2O)n1,-11,57*,-4,-17,6
COc1cc(-c2nnc(SCc3c(F)cccc3Cl)o2)cc(OC)c1OC,1,20,-3,-13,41
Cn1c(Oc2ccc3c(c2)OCO3)nc2c1c(=O)n(Cc1ccccc1)c(=O)n2C,5,31*,-4,-8,.
COC(=O)c1[nH]c2ccc(C)cc2c1NS(=O)(=O)c1ccc(F)cc1,14,-2,-6,-5,83*
O=c1[nH]c2ccc(S(=O)(=O)N3CCN(c4ccccc4F)CC3)cc2s1,-5,31*,.,-5,100*
COc1ccc(CC(C)N2CCN(c3cccc(C(F)(F)F)c3)CC2)cc1OC (centres undefined),4,1,-1,7,.
Cc1cc(/C=C(/C#N)c2cccc(Cl)c2)c(C)n1C,0,43*,3,-20,.
O=C(O)CCc1nc(-c2ccccc2)no1,4,1,-7,-9,-28
O/N=C/c1cc(Br)ccc1OCc1cccc(F)c1,10,35*,1,10,.
SMILES,PostGolgi yeast,PostGolgi ctrl,EphB4 ephrin blk,Ecoli WT expand,tolC growth inh
COc1ccc(Nc2nc(N3CCCC3)c3ccccc3n2)cc1,0,7,.,20,76*
CN(C)CC(C)(C)CNS(=O)(=O)CC12CCC(CC1=O)C2(C)C (centres undefined),8,1,3,5,.
CCOC(=O)c1c(CN2CCOCC2)n(-c2ccccc2)c2cc(Br)c(O)cc12,6,41*,4,-3,.
CCOc1ccc2nc(NC(=O)CSc3nc4c(c(=O)n(C)c(=O)n4C)n3C(C)C)sc2c1,-3,19,.,-23,27
CCCc1ccc(Oc2cn[nH]c2-c2ccc(O)cc2O)cc1,97*,99*,-1,8,100*
Fc1ccccc1N1CC(c2ccccc2)C(c2cccs2)=N1 (centres undefined),-6,6,-1,-12,.
COc1ccc(-c2n[nH]c(C(F)(F)F)c2-c2cc3ccccc3o2)c(O)c1,104*,102*,2,17,100*
Cc1ccccc1-n1c(Cn2c(=O)sc3ccccc32)nnc1SCC(=O)NCC1CCCO1 (centres undefined),5,-6,-4,-1,2
Cn1cc(C(=O)c2ccc(Cl)cc2Cl)cc1C(=O)N/N=C(\N)COc1cccc(C(F)(F)F)c1,-5,20,0,-8,.
CN(C)c1ccc(CN(C(=O)C2COc3ccccc3O2)C2CCS(=O)(=O)C2)cc1 (centres undefined),-13,3,-2,3,16
CCCCCOc1ccc(CSc2ncn[nH]2)cc1,.,.,3,.,.
O=C(Nc1ccccc1)N(Cc1ccccc1)CC(O)C(F)(F)F (centres undefined),-9,12,3,-3,.
CCOC(=O)N1CCN(S(=O)(=O)c2ccc(OC)c(Cl)c2Cl)CC1,13,13,7,-3,3
CCN1CCN(CCCNC(=O)c2cc3cc4ccc(OC)cc4nc3o2)CC1,13,35*,7,0,-3
O=C(CS(=O)(=O)Cc1ccccc1)N1CCN(Cc2ccc3c(c2)OCO3)CC1,-4,-1,-8,11,-8
CCOC(=O)C(NC(C)=O)(Nc1ccc(S(=O)(=O)Nc2onc(C)c2C)cc1)C(F)(F)F (centres undefined),35*,-4,1,2,-23
CN(C)S(=O)(=O)c1cccc(C(=O)OCC(=O)Nc2sccc2C#N)c1,-24,-1,-1,-2,.
CC(C)Cn1c(=O)c(C(=O)Nc2ccncc2)c(O)c2ccccc21,.,.,.,.,96*
COc1ccc(S(=O)(=O)N2Cc3ccccc3CC2C(=O)Nc2nccs2)cc1OC (centres undefined),2,5,-2,-9,17
CCOC(=O)C1=C(CC)Nc2ccccc2N=C1NC(=O)Nc1ccccc1OC,8,37*,0,-3,-8
Nc1nc(N2CCOCC2)cc(=O)[nH]1,-7,6,0,1,.
Cc1cc(=O)[nH]c(SCC(=O)C23CC4CC(CC(C4)C2)C3)c1C#N,1,11,12,-8,70*
O=C(O)C1CCC(=O)N1Cc1ccccc1Cl (centres undefined),0,30*,.,5,-16
CN(C(=O)N1CCN(c2ccccn2)CC1)c1ccccc1,2,12,15*,7,.
Cc1cc(C=O)c(C)n1-c1ccc(N2CCCC2)c([N+](=O)[O-])c1,1,18,0,-6,.
O=C(N/N=C/c1ccc([N+](=O)[O-])o1)c1cc(-c2ccncc2)nc2ccccc12,-16,16,3,-4,.
COc1cc2c(cc1NC(=O)CSc1nc3ccccc3[nH]1)oc1ccccc12,2,74*,-5,-12,.
O=c1c2ccccc2n(Cc2ccc(Cl)cc2)c(=O)n1Cc1ccco1,-2,75*,.,-7,12
